According to ChEMBL document CHEMBL5705890, “Antitumor activity of an allosteric inhibitor of centromere-associated protein-E” (Proc Natl Acad Sci U S A, 2010):

Experiments:
Type in all cases: functional
BE(2)-C = test: Anticancer activity against human BE2C cells assessed as cell doubling measured for 72 hrs by DAPI staining based analysis
BeWo = test: Anticancer activity against human BeWo cells assessed as cell growth inhibition measured after 72 hrs by DAPI staining based analysis
In short: (§1)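 Cells were seeded, and DNA content at 24 h after seeding (T0) was read by imaging of fixed, DAPI-stained cells. Cells were then exposed to a range of drug concentrations for a further 72 h (T72) and DNA content was read again. T72 values were normalized to T0, and GI50 was taken from curve fits as the concentration giving 50% growth inhibition relative to T0 and Ymax.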

SK-NEP-1 = test: Anticancer activity against human SK-NEP-1 cells assessed as cell growth inhibition measured after 72 hrs by DAPI staining based analysis
MX1 = test: Antitumor activity against human MX1 cells in xenograft model assessed as difference between median time to endpoint time of treated versus control group at 125 mg/kg
WiDr = test: Anticancer activity against human WiDr cells assessed as cell growth inhibition measured after 72 hrs by DAPI staining based analysis
A549 = test: Antitumor activity against human A549 cells in xenograft model assessed as difference between median time to endpoint time of treated versus control group at 125 mg/kg
MDA-MB-468 = test: Anticancer activity against human MDA-MB-468 cells assessed as cell growth inhibition measured after 72 hrs by DAPI staining based analysis
U2OS = test: Anticancer activity against human U2OS cells assessed as cell doubling measured for 72 hrs by DAPI staining based analysis
[1] = Anticancer activity against human RDES cells assessed as cell growth inhibition measured after 72 hrs by DAPI staining based analysis; details: RD-ES
COLO 205 [2] = test: Anticancer activity against human COLO 205 cells assessed as cell growth inhibition measured after 72 hrs by DAPI staining based analysis; in short: as §1
NCI-H146 = test: Anticancer activity against human NCI-H146 cells assessed as cell doubling measured for 72 hrs by DAPI staining based analysis
CAL-27 = test: Anticancer activity against human CAL-27 cells assessed as cell doubling measured for 72 hrs by DAPI staining based analysis
SK-N-AS = test: Anticancer activity against human SK-N-AS cells assessed as cell doubling measured for 72 hrs by DAPI staining based analysis
HMCB cell line = test: Anticancer activity against human HMCB cells assessed as cell doubling measured for 72 hrs by DAPI staining based analysis
FaDu = test: Anticancer activity against human FaDu cells assessed as cell growth inhibition measured after 72 hrs by DAPI staining based analysis
In short: (§2)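 Cells seeded, DAPI-stained DNA content of fixed cells read by imaging 24 h after seeding (T0), and again after a further 72 h exposure to a range of drug concentrations (T72). T72 values were normalized to T0. Curve fits gave the concentration producing 50% growth inhibition relative to T0 and Ymax (GI50).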

G-401 = test: Anticancer activity against human G-401 cells assessed as cell doubling measured for 72 hrs by DAPI staining based analysis
SW756 = test: Anticancer activity against human SW756 cells assessed as cell doubling measured for 72 hrs by DAPI staining based analysis
HCT-15 = test: Anticancer activity against human HCT-15 cells assessed as cell growth inhibition measured after 72 hrs by DAPI staining based analysis
UACC-62 = test: Anticancer activity against human UACC-62 cells assessed as cell growth inhibition measured after 72 hrs by DAPI staining based analysis
SW684 = test: Anticancer activity against human SW684 cells assessed as cell doubling measured for 72 hrs by DAPI staining based analysis
UMUC3 = test: Anticancer activity against human UM-UC-3 cells assessed as cell doubling measured for 72 hrs by DAPI staining based analysis
SK-UT-1 = test: Anticancer activity against human SK-UT-1 cells assessed as cell growth inhibition measured after 72 hrs by DAPI staining based analysis
NCI/ADR-RES = test: Anticancer activity against human NCI/ADR-RES cells assessed as cell growth inhibition measured after 72 hrs by DAPI staining based analysis
AGS = test: Anticancer activity against human AGS cells assessed as cell growth inhibition measured after 72 hrs by DAPI staining based analysis
In short: (§3)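 Cells were seeded and, after 24 h, DNA content was read as T0. Cells were then exposed to varying drug concentrations for a further 72 h (T72). Fixed cells were DAPI-stained and DNA content measured by automated imaging. T72 values were normalized to T0. GI50 is the concentration giving 50% growth inhibition between T0 and Ymax, obtained by curve fitting.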

BC-3 = test: Anticancer activity against human BC-3 cells assessed as cell growth inhibition measured after 72 hrs by DAPI staining based analysis; in short: as §3
HuP-T4 [3] = test: Anticancer activity against human HuP-T4 cells assessed as cell doubling measured for 72 hrs by DAPI staining based analysis
MOLT-16 = test: Anticancer activity against human MOLT-16 cells assessed as cell doubling measured for 72 hrs by DAPI staining based analysis
RL95-2 = test: Anticancer activity against human RL95-2 cells assessed as cell growth inhibition measured after 72 hrs by DAPI staining based analysis
MCF7 = test: Antitumor activity against human MCF7 cells in xenograft model assessed as difference between median time to endpoint time of treated versus control group at 62.5 mg/kg
HuP-T4 [4] = test: Anticancer activity against human HuP-T4 cells assessed as cell growth inhibition measured after 72 hrs by DAPI staining based analysis
[5] = Anticancer activity against human NCI-H322T cells assessed as cell doubling measured for 72 hrs by DAPI staining based analysis
DBTRG-05MG = test: Anticancer activity against human DBTRG-05MG cells assessed as cell growth inhibition measured after 72 hrs by DAPI staining based analysis; in short: as §2
A-375 = test: Anticancer activity against human A-375 cells assessed as cell growth inhibition measured after 72 hrs by DAPI staining based analysis; in short: as §3
SCC-4 = test: Anticancer activity against human SCC-4 cells assessed as cell growth inhibition measured after 72 hrs by DAPI staining based analysis
C-4-II = test: Anticancer activity against human C-4-II cells assessed as cell doubling measured for 72 hrs by DAPI staining based analysis
NCI-H295R = test: Anticancer activity against human NCI-H295R cells assessed as cell growth inhibition measured after 72 hrs by DAPI staining based analysis
HEC-1B cell line = test: Anticancer activity against human HEC-1B cells assessed as cell growth inhibition measured after 72 hrs by DAPI staining based analysis
[6] = Anticancer activity against human COLO-704 cells assessed as cell growth inhibition measured after 72 hrs by DAPI staining based analysis; in short: as §2
NCI-H716 = test: Anticancer activity against human NCI-H716 cells assessed as cell growth inhibition measured after 72 hrs by DAPI staining based analysis
COLO 205 [7] = test: Antitumor activity against human COLO 205 cells in xenograft model assessed as tumor growth delay at 62.5 mg/kg relative to control

**Q.** For `CC(C)Oc1ccc(C(=O)N[C@H](CNC(=O)CN(C)C)Cc2ccc(-c3cn4cccc([C@H](C)O)c4n3)cc2)cc1Cl` [GSK-923295A], which Activity (BE(2)-C) is on record?
**A.** 2.28

**Q.** What about the GI50 (BeWo) of the same molecule?
**A.** 26 nM

**Q.** What about the GI50 (SK-NEP-1) of the same molecule?
**A.** 55 nM

**Q.** And the Time (MX1)?
**A.** 6.9 days

**Q.** And the GI50 (WiDr)?
**A.** 18 nM

**Q.** What about the Time (A549) of the same molecule?
**A.** 25.3 days

**Q.** What about the GI50 (MDA-MB-468) of the same molecule?
**A.** 25 nM

**Q.** And the Activity (U2OS)?
**A.** 3.08

**Q.** And the GI50 [1]?
**A.** 63 nM

**Q.** And the GI50 (COLO 205 [2])?
**A.** 25 nM

**Q.** And the Activity (NCI-H146)?
**A.** 1.2

**Q.** What about the Activity (CAL-27) of the same molecule?
**A.** 2.55

**Q.** And the Activity (SK-N-AS)?
**A.** 2.37

**Q.** What about the Activity (HMCB cell line) of the same molecule?
**A.** 2.92

**Q.** What about the GI50 (FaDu) of the same molecule?
**A.** 32 nM

**Q.** And the Activity (G-401)?
**A.** 4.28

**Q.** And the Activity (SW756)?
**A.** 2.36

**Q.** And the GI50 (HCT-15)?
**A.** 151 nM

**Q.** And the GI50 (UACC-62)?
**A.** 25 nM

**Q.** And the Activity (SW684)?
**A.** 1.13

**Q.** And the Activity (UMUC3)?
**A.** 2.44

**Q.** And the GI50 (SK-UT-1)?
**A.** 23 nM

**Q.** What about the GI50 (NCI/ADR-RES) of the same molecule?
**A.** 3960 nM

**Q.** And the GI50 (AGS)?
**A.** 29 nM

**Q.** And the GI50 (BC-3)?
**A.** 88 nM

**Q.** And the Activity (HuP-T4 [3])?
**A.** 1.09

**Q.** And the Activity (MOLT-16)?
**A.** 4.23

**Q.** What about the GI50 (RL95-2) of the same molecule?
**A.** 49 nM

**Q.** What about the Time (MCF7) of the same molecule?
**A.** 5.4 days

**Q.** What about the GI50 (HuP-T4 [4]) of the same molecule?
**A.** 158 nM

**Q.** What about the Activity [5] of the same molecule?
**A.** 2.27

**Q.** And the GI50 (DBTRG-05MG)?
**A.** 17 nM

**Q.** And the GI50 (A-375)?
**A.** 26 nM

**Q.** What about the GI50 (SCC-4) of the same molecule?
**A.** 28 nM

**Q.** And the Activity (C-4-II)?
**A.** 2.42

**Q.** And the GI50 (NCI-H295R)?
**A.** 298 nM

**Q.** What about the GI50 (HEC-1B cell line) of the same molecule?
**A.** 28 nM

**Q.** And the GI50 [6]?
**A.** 69 nM

**Q.** What about the GI50 (NCI-H716) of the same molecule?
**A.** 174 nM

**Q.** And the Activity (COLO 205 [7])?
**A.** 122%
